# Data reported in ChEMBL document CHEMBL1151964, “Divergent modes of enzyme inhibition in a homologous structure-activity series” (J Med Chem, 2009).
# Activity calls are given as the source filed them. No cut-off for these calls is given here.
# Assays:
# [1] = biological target: Cruzipain (Trypanosoma cruzi) (UniProt P25779); test: Inhibition of Trypanosoma cruzi cruzain at 200 uM preincubated for 5 mins before substrate addition
# Cruzipain [2] = biological target: T1, Cruzipain (Trypanosoma cruzi, UniProt P25779); test: Inhibition of Trypanosoma cruzi cruzain preincubated for 5 mins before substrate addition
# T1 sequence (P25779 whole entry): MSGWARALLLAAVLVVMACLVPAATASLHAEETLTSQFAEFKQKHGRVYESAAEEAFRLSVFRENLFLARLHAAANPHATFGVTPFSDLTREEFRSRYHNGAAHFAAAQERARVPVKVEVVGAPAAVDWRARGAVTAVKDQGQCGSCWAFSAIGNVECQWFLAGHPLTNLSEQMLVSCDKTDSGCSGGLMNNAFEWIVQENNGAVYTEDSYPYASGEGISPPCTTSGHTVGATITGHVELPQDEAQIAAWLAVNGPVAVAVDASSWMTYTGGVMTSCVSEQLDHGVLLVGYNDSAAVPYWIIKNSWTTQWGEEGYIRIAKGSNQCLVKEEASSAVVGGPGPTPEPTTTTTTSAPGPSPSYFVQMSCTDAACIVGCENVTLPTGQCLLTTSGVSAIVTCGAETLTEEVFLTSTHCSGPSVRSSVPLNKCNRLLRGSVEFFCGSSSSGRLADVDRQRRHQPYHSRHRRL
# In short: (§1)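 Cruzain IC50s were measured from dose-response curves with Triton X-100 in the assay buffer at either 0.01% or 0.001%. At 0.001% Triton, some runs included pre-incubation with BSA.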
# [3] = biological target: Cruzipain (Trypanosoma cruzi) (UniProt P25779); test: Inhibition of Trypanosoma cruzi cruzain assessed as colloidal aggregates particles formation after 5 mins by flow cytometry
# In short: (§2)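 Particle (aggregate) formation was assessed by flow cytometry, with some samples checked by dynamic light scattering. The value is the lowest concentration tested at which particles were seen.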
# Cruzipain [4] = biological target: T1, Cruzipain; test: Inhibition of Trypanosoma cruzi cruzain preincubated for 5 mins before substrate addition in presence of 0.001% Triton X-100; in short: as §1
# [5] = biological target: Cruzipain (Trypanosoma cruzi) (UniProt P25779); test: Inhibition of Trypanosoma cruzi cruzain assessed as colloidal aggregates particles formation after 5 mins by flow cytometry in presence of 0.001% Triton X-100; in short: as §2
# Cruzipain [6] = biological target: T1, Cruzipain; test: Inhibition of Trypanosoma cruzi cruzain preincubated for 5 mins before substrate addition in presence of 0.01% Triton X-100; in short: as §1
# [7] = biological target: Cruzipain (Trypanosoma cruzi) (UniProt P25779); conditions: 50 uM
# [8] = biological target: Cruzipain (Trypanosoma cruzi) (UniProt P25779); conditions: 5 uM
# [9] = Inhibition of Beta-lactamase AmpC at 13 uM preincubated for 5 mins before substrate addition
# In short: (§3)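 β-Lactamase AmpC inhibition was tested at the concentration stated, both without and with 0.01% Triton X-100. A compound was called an aggregator when its inhibition was detergent-sensitive.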
# [10] = biological target: Cruzipain (Trypanosoma cruzi) (UniProt P25779); test: Inhibition of Trypanosoma cruzi cruzain assessed as colloidal aggregates particles formation at 3.1 uM after 5 mins by dynamic light scattering assay
# Cruzipain [11] = biological target: T1, Cruzipain; test: Inhibition of Trypanosoma cruzi cruzain preincubated for 5 mins before substrate addition in presence of 0.001% Triton X-100 with 1 mg/ml bovine serum albumin
# [12] = Inhibition of Beta-lactamase AmpC at 50 uM preincubated for 5 mins before substrate addition; in short: as §3
# [13] = Inhibition of Beta-lactamase AmpC at 100 uM preincubated for 5 mins before substrate addition
# In short: (§4)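 AmpC β-lactamase inhibition measured without detergent and with 0.01% Triton X-100, at the compound concentrations listed per compound. A compound was classed as an aggregator if its inhibition was detergent-sensitive.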
# [14] = Inhibition of Beta-lactamase AmpC preincubated for 5 mins before substrate addition in presence of 0.01% Triton X-100; in short: as §4
# Cruzipain [15] = biological target: T1, Cruzipain; test: Competitive inhibition of Trypanosoma cruzi cruzain by Lineweaver-Burke plot analysis
# [16] = biological target: Cruzipain (Trypanosoma cruzi) (UniProt P25779); conditions: 25 uM
# Sequence of Cruzipain (Trypanosoma cruzi) (P25779 123-467 limits assumed): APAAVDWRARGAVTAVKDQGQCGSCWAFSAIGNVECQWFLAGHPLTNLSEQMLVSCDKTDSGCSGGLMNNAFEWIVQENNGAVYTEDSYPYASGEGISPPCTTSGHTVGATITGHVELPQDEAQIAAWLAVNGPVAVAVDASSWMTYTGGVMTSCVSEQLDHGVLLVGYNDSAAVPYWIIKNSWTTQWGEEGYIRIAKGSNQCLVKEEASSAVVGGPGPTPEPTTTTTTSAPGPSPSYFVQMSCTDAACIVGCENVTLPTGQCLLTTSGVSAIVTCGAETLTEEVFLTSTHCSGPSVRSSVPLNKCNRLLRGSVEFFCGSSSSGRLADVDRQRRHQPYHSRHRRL
smiles,measurement,setting,value
Nc1ncccc1C(=O)NCC(=O)NC1CCCCC1,inhibition,[1],16%
Nc1ccccc1-c1nnc(C(=O)NC2CCNCC2)o1,IC50,Cruzipain [2],> 100 µM
Nc1ccccc1-c1nnc(C(=O)NCCCN2CCCC2=O)o1,Activity,[3],> 200 µM
same,IC50,Cruzipain [2],> 100 µM
same,IC50,Cruzipain [4],> 100 µM
same,Activity,[5],inactive
same,IC50,Cruzipain [6],> 100 µM
Cc1ccc(CNC(=O)c2nnc(-c3ccccc3N)o2)o1,IC50,Cruzipain [2],14 µM
Nc1ccccc1-c1nnc(C(=O)Nc2cc(-c3cccs3)[nH]n2)o1,inhibition,[7],Active
same,inhibition,[8],Active
Nc1ccccc1-c1nnc(C(=O)NCc2c(N)cccc2F)o1,IC50,Cruzipain [2],52 µM
Nc1ccccc1-c1nnc(C(=O)NCc2ccnc(N3CCSCC3)c2)o1,IC50,Cruzipain [2],23 µM
Nc1ccccc1-c1nnc(C(=O)NCc2cccc(N3CCOCC3)c2)o1,IC50,Cruzipain [2],33 µM
CC(C)(C)c1cc(NC(=O)c2nnc(-c3ccccc3N)o2)[nH]n1,IC50,Cruzipain [2],2 µM
same,IC50,Cruzipain [4],2 µM
Nc1ccccc1-c1nnc(C(=O)NCc2ccc3c(c2)OCO3)o1,IC50,Cruzipain [2],6 µM
O=C(COC(=O)c1ccccn1)Nc1cc(Cl)ccc1Cl,inhibition,[1],16%
same,IC50,Cruzipain [6],> 200 µM
Nc1ccccc1-c1nnc(C(=O)NCc2cccc3nsnc23)o1,IC50,Cruzipain [2],6 µM
Cc1cccc(C(=O)OCC(=O)Nc2cc(Cl)ccc2Cl)c1,inhibition,[1],5%
same,IC50,Cruzipain [6],> 200 µM
CC(NC(=O)c1nnc(-c2ccccc2N)o1)C12CC3CC(CC(C3)C1)C2 (stereo not drawn),IC50,Cruzipain [2],18 µM
same,IC50,Cruzipain [6],18 µM
Nc1ccccc1-c1nnc(C(=O)NCc2c(Cl)cccc2Cl)o1,IC50,Cruzipain [4],8 µM
CC(C)(C)c1cc(NC(=O)c2nnc(-c3ccccc3N)o2)n[nH]1,Activity,[3],3.1 µM
same,inhibition,[9],Active
COc1cc(CNC(=O)c2nnc(-c3ccccc3N)o2)cc(OC)c1OC,IC50,Cruzipain [2],> 100 µM
Nc1ccccc1-c1nnc(C(=O)N[C@@H]2c3ccccc3C[C@@H]2O)o1,IC50,Cruzipain [2],32 µM
Nc1ccccc1-c1nnc(C(=O)Nc2cc(-c3ccccc3)[nH]n2)o1,IC50,Cruzipain [2],0.8 µM
same,IC50,Cruzipain [4],0.8 µM
Cc1cc(NC(=O)c2nnc(-c3ccccc3N)o2)[nH]n1,IC50,Cruzipain [2],11 µM
same,IC50,Cruzipain [4],11 µM
CCN1CCC[C@H]1CNC(=O)c1nnc(-c2ccccc2N)o1,Activity,[3],> 200 µM
same,IC50,Cruzipain [2],> 100 µM
same,IC50,Cruzipain [4],> 100 µM
same,Activity,[5],inactive
same,IC50,Cruzipain [6],> 100 µM
Cc1nn(-c2ccccc2)nc1CNC(=O)c1nnc(-c2ccccc2N)o1,IC50,Cruzipain [2],7 µM
Nc1ccccc1-c1nnc(C(=O)NCc2cccc(-n3cccn3)c2)o1,IC50,Cruzipain [2],17 µM
Nc1ccccc1-c1nnc(C(=O)NC2CCc3ccccc32)o1 (stereo not drawn),IC50,Cruzipain [2],17 µM
Nc1ccccc1-c1nnc(C(=O)NCc2ccccc2OC2CCOCC2)o1,IC50,Cruzipain [2],42 µM
COc1ccc(-c2cc(NC(=O)c3nnc(-c4ccccc4N)o3)n[nH]2)cc1,Activity,[3],3.1 µM
same,Activity,[10],Active
same,IC50,Cruzipain [2],0.2 µM
same,inhibition,[9],Active
same,IC50,Cruzipain [4],0.2 µM
Nc1ccccc1-c1nnc(C(=O)NCCN2CCNC2=O)o1,IC50,Cruzipain [2],> 100 µM
Nc1ccccc1-c1nnc(C(=O)NCc2nc3ccccc3[nH]2)o1,IC50,Cruzipain [2],17 µM
Nc1ccccc1C(=O)NCC(=O)NC1CCCCC1,inhibition,[1],15%
CC1C2CCC(C)(C2)C1NC(=O)c1nnc(-c2ccccc2N)o1 (stereo not drawn),IC50,Cruzipain [2],36 µM
Nc1ccccc1-c1nnc(C(=O)NC2Cc3ccccc3C2)o1,IC50,Cruzipain [2],11 µM
same,IC50,Cruzipain [6],11 µM
Nc1ccccc1-c1nnc(C(=O)Nc2ccc(N3CCOCC3)cc2)o1,IC50,Cruzipain [2],62 µM
same,IC50,Cruzipain [6],62 µM
Cn1ccc(NC(=O)c2nnc(-c3ccccc3N)o2)n1,Activity,[3],200 µM
same,IC50,Cruzipain [2],> 100 µM
same,IC50,Cruzipain [4],> 100 µM
same,IC50,Cruzipain [6],> 100 µM
CCN(CC)c1ccc(NC(=O)c2nnc(-c3ccccc3N)o2)cc1,IC50,Cruzipain [2],36 µM
NC(=O)c1ccsc1NC(=O)COC(=O)c1cc(Br)ccc1N,inhibition,[1],61%
same,IC50,Cruzipain [6],90 µM
Nc1ccccc1C(=O)OCC(=O)Nc1cc(Cl)ccc1Cl,IC50,Cruzipain [2],58 µM
Cn1nccc1NC(=O)c1nnc(-c2ccccc2N)o1,IC50,Cruzipain [2],> 100 µM
same,IC50,Cruzipain [6],> 100 µM
Nc1ccccc1-c1nnc(C(=O)Nc2cc(-c3cccs3)n[nH]2)o1,IC50,Cruzipain [11],102 µM
same,IC50,Cruzipain [2],1 µM
same,IC50,Cruzipain [4],1 µM
COc1ccc(OC)c(CNC(=O)c2nnc(-c3ccccc3N)o2)c1,IC50,Cruzipain [11],45 µM
same,IC50,Cruzipain [2],8 µM
same,IC50,Cruzipain [4],8 µM
Cc1cc(NC(=O)c2nnc(-c3ccccc3N)o2)n[nH]1,Activity,[3],50 µM
same,inhibition,[12],inactive
Nc1ccccc1-c1nnc(C(=O)Nc2cccc(N3CCCC3)c2)o1,IC50,Cruzipain [11],99 µM
same,Activity,[3],50 µM
same,IC50,Cruzipain [2],7 µM
same,inhibition,[12],Active
same,IC50,Cruzipain [4],7 µM
Nc1ccccc1-c1nnc(C(=O)NCc2csc(-c3cccs3)n2)o1,IC50,Cruzipain [2],2 µM
same,IC50,Cruzipain [6],2 µM
Nc1ncccc1C(=O)OCC(=O)Nc1ccccc1OC(F)F,inhibition,[1],58%
same,IC50,Cruzipain [6],126 µM
Nc1ncccc1C(=O)OCC(=O)NC1CCCCCC1,IC50,Cruzipain [2],87 µM
same,inhibition,[1],68%
same,Activity,[5],250 nM
Nc1ccccc1-c1nnc(C(=O)Nc2nnc(-c3ccc(Cl)cc3)s2)o1,IC50,Cruzipain [2],4 µM
same,IC50,Cruzipain [6],4 µM
Nc1ccccc1-c1nnc(C(=O)Nc2ccc3oc4c(c3c2)CCCC4)o1,Activity,[3],> 100 µM
same,IC50,Cruzipain [2],2 µM
same,inhibition,[12],Active
same,IC50,Cruzipain [4],2 µM
Nc1ccccc1-c1nnc(C(=O)N[C@H]2CCCCNC2=O)o1,IC50,Cruzipain [2],> 100 µM
Nc1ccccc1-c1nnc(C(=O)NCc2ccc(Oc3ccccc3)cc2)o1,IC50,Cruzipain [2],6 µM
same,IC50,Cruzipain [6],6 µM
Nc1ccccc1-c1nnc(C(=O)NCCCn2ccnc2)o1,IC50,Cruzipain [2],> 100 µM
Cc1cc2cc(NC(=O)c3nnc(-c4ccccc4N)o3)ccc2[nH]1,IC50,Cruzipain [2],6 µM
same,IC50,Cruzipain [4],6 µM
same,IC50,Cruzipain [6],> 100 µM
Cc1ccc(-c2cc(NC(=O)c3nnc(-c4ccccc4N)o3)[nH]n2)cc1,IC50,Cruzipain [2],0.5 µM
same,IC50,Cruzipain [4],0.5 µM
Nc1ccccc1-c1nnc(C(=O)NCc2ccc(Cn3cccn3)cc2)o1,IC50,Cruzipain [2],8 µM
CCC(NC(=O)COC(=O)c1cccnc1N)c1ccc(Br)cc1 (stereo not drawn),IC50,Cruzipain [2],84 µM
same,inhibition,[1],65%
same,Activity,[5],250 nM
Nc1ncccc1C(=O)OCC(=O)Nc1cc(Cl)ccc1Cl,IC50,Cruzipain [11],116 µM
same,inhibition,[13],Active
same,inhibition,[14],inactive
same,IC50,Cruzipain [2],77 µM
same,inhibition,[1],79%
same,Ki,Cruzipain [15],32 µM
same,IC50,Cruzipain [4],27 µM
same,Activity,[5],250 nM
same,inhibition,[16],Active
Nc1ccccc1-c1nnc(C(=O)Nc2nc(-c3ccc(Cl)cc3)cs2)o1,IC50,Cruzipain [2],3 µM
Nc1ccccc1-c1nnc(C(=O)NCc2ccnc(N3CCOCC3)c2)o1,IC50,Cruzipain [2],83 µM
same,IC50,Cruzipain [6],83 µM
Nc1ccccc1-c1nnc(C(=O)NCCN2CCOCC2)o1,IC50,Cruzipain [2],> 100 µM
same,IC50,Cruzipain [4],> 100 µM
same,IC50,Cruzipain [6],> 100 µM
Nc1ccccc1-c1nnc(C(=O)NCc2ccc(C(F)(F)F)c(F)c2)o1,IC50,Cruzipain [2],10 µM
Nc1ccccc1-c1nnc(C(=O)Nc2ccc3[nH]ncc3c2)o1,IC50,Cruzipain [2],41 µM
Nc1ncccc1C(=O)OCC(=O)Nc1ccc2c(c1)OCCO2,inhibition,[1],51%
same,IC50,Cruzipain [6],182 µM
Nc1ccccc1-c1nnc(C(=O)NCc2ccccc2N2CCOCC2)o1,IC50,Cruzipain [2],38 µM
